Assay outcomes as filed in PubChem.
DDE Tn7 FP inh – inhibitors of Tn7 peptide binding to human fibrin DD(E); 370,000 compounds, 0.13% hits; FP displacement of FITC-Tn7 peptide from fibrin DD(E); 0% = median of compound wells per plate; P02675; inhibition, % at 8.3 µM;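 active = inhibition above the mean of compounds falling within the control limits plus 3 SD of them, cut at about 14% in these data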;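 note: 0% = plate median of compound wells and 100% = 10 µM Aha-Tn7 peptide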
Target sequence (P02675 whole entry, looked up): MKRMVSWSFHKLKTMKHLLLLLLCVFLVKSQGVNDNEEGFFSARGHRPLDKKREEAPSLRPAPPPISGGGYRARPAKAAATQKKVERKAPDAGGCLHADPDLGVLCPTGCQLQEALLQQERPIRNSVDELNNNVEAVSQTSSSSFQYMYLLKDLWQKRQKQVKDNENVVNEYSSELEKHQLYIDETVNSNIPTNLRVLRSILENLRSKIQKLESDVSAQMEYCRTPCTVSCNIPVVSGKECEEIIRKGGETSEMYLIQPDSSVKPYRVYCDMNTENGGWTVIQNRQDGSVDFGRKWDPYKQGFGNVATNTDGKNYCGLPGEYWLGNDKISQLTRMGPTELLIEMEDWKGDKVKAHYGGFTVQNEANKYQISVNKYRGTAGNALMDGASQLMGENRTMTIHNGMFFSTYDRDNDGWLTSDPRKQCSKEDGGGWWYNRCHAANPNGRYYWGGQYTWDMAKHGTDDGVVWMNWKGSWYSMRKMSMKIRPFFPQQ
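Assay system: Human fibrin DD(E) protein | Medium: Tris buffer with calcium and detergent, pH 7.8 | Reagent: 0.1 µM fluorescent Tn7 | Compound dosing: Single point at 8.3 µM | Times: 10 min preincubation, 3 h with tracer, room temperature | Detection: Fluorescence polarization of the labelled Tn7 tracer | Controls: Aha-Tn7 high control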
ADAM10 inh – inhibitors of human ADAM10. 370,000 compounds, 0.62% hits. inhibition, % at 7 µM. recombinant ADAM10, EDANS/DABCYL FRET peptide cleavage, 3 h. O14672;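 active = inhibition above a per-campaign cutoff equal to the mean of compounds falling between control-based bounds plus 3 SD, cut at about 20% in these data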;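 note: 0% = DMSO wells while the 100% control is not disclosed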
ADAM17 inh – ADAM17 inhibition, QFRET primary screen; recombinant ADAM17, EDANS/DABCYL FRET peptide cleavage; P78536; inhibition, % at 6.95 µM; AID 720648; 370,000 compounds, 0.83% hits;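 active = inhibition above the mean of compounds lying between control limits plus 3 SD, set per campaign, cut at about 8.5% in these data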;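 note: 0% = DMSO-only wells as the low control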
DDE Tn6 FP inh – disrupts Tn6 cyclic peptide binding to fibrin D-Dimer-E complex. inhibition, % at 8.3 µM. P02675. 370,000 compounds, 0.21% hits. Fibrin DD(E) TRITC-Tn6 fluorescence polarization displacement. AID 720509;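 active = inhibition above a per-campaign cutoff: mean of compounds within control limits plus 3 SD, cut at about 15% in these data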;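 note: 0% = median of all compound wells on the plate and 100% = blocking peptide control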
MT1-MMP act inh – inhibitors of human MT1-MMP activation; HT1080 RFP-PRO-GFP cells, GFP/RFP ratio fluorescence, overnight; percent of plate control window, DMSO zero; P50281; AID 651647; 360,000 compounds, 0.061% hits; GFP/RFP ratio change, % at 20 µM;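 active = GFP/RFP ratio change of at least 30% with cell ATP level not reduced by more than half and red fluorescence within 50% of control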
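Assay system: HT1080 RFP-PRO-GFP cells. Benchmarks: DMSO vehicle wells and RFP-L50D-GFP reporter cell wells. Times: overnight cell settling, then overnight compound exposure, 37 °C, 5% CO2. Compound: 20 µM single dose, 1% DMSO. Read-out basis: GFP/RFP fluorescence ratio.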
DDE Tn6 FP ctr – counter-screen hit for Tn6 peptide-fibrin DD(E) binding disruption; 680 compounds, 2% hits; shares compounds with DDE Tn6 FP inh; AID 720621; inhibition, % at 8.3 µM; TRITC-Tn6 fluorescence polarization displacement; 0% = median of compound wells, not DMSO;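 active = inhibition above the mean of test compounds lying between the control limits plus 3 SD of those, cut at about 14% in these data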;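 note: 0% = median of compound wells and 100% = wells with Aha-Tn7 blocking peptide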
DDE Tn6 confirm – DD(E)-Tn6 binding inhibition, FP confirmation; shares compounds with DDE Tn6 FP inh; FP displacement of TRITC-Tn6 peptide from DD(E); 0% = per-plate median of test wells; inhibition, % at 8.3 µM; 680 compounds, 10% hits; AID 720631;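 active = inhibition above the mean of compounds lying within the control limits plus 3 SD, cut at about 16% in these data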;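 note: 100% = high control wells holding a competing inhibitor peptide at 10 µM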
* hit, by the source's call; i = inactive; / = not tested or not shown. Rows were chosen to be rich in hits. Some 1.6% of all compounds tested hit in one or more screens of this group.

SMILES	DDE Tn7 FP inh	ADAM10 inh	ADAM17 inh	DDE Tn6 FP inh	MT1-MMP act inh	DDE Tn6 FP ctr	DDE Tn6 confirm
O=c1oc2ccccc2cc1C1=Nn2c(nnc2-c2cccnc2)SC1	-1	0	-6	15*	1	9	3
O=C(NC12CC3CC(CC(C3)C1)C2)c1cnccn1	-9	-2	-1	4	1	/	/
C[C@H](NC(=O)c1nc[nH]c1C(=O)NCCCCCNC(=O)OC(C)(C)C)C(=O)OCc1ccccc1	4	10	4	2	8	/	/
O=C(COC(=O)c1ccc2[nH]c3c(c2c1)CCCC3)Nc1ccccc1Cl	1	-12	0	-3	0	/	/
COc1cccc(C(O)c2nc(-c3ccccc3OC)cs2)c1 (configuration not stated)	1	-3	-3	-7	2	/	/
COc1ccc(NC(=O)N(C)C[C@@H]2OCc3ccccc3-c3c(n(C)c4ccccc34)C(=O)N([C@H](C)CO)C[C@H]2C)c(OC)c1	-6	-6	-1	17*	-4	-4	-5
CC(NC(=O)CSc1n[nH]c(N)n1)c1ccccc1 (configuration not stated)	-3	6	1	3	1	/	/
Cc1ccc(NC(=O)COC(=O)c2ccc(NC(=O)CC#N)cc2)cc1S(=O)(=O)N1CCOCC1	2	-9	0	20*	-2	-2	-7
C/C(Cl)=C/Cn1c(NCCCn2ccnc2)nc2c1c(=O)[nH]c(=O)n2C	0	-8	-3	-5	-1	/	/
Cc1ccc(-n2c(SCC(=O)c3ccccc3Br)nnc2-c2ccncc2)cc1	0	-3	-1	-5	/	/	/
COc1ccc2c(c1OC)c(=O)n1c3ccc(OC(C)C(=O)NCCN4CCOCC4)cc3c3ccnc2c31 (configuration not stated)	2	i	-368	27*	7	-5	-5
CCN(CC)C(=O)c1ccc2c(c1)NC(=O)C(C)(C)O2	4	-11	2	-1	/	/	/
Nc1ncnc2c1CN(Cc1ccccc1)CC2	5	-6	-1	65*	-3	-7	-7
Cn1c(CNc2ccccc2F)nc2ccccc21	3	1	-1	0	/	/	/
O=C1CCCC(c2ccccc2)N1 (configuration not stated)	4	2	0	2	-1	/	/
CCc1nc2ccc(C(=O)NCCOc3ccc(OC)cc3)cn2c1N(C)C(=O)C1CCCCC1	7	-20	-7	16*	-16	-1	-4
COc1nc(-c2ccccc2Cl)ccc1C#N	6	-1	-2	18*	1	10	8
COC(=O)c1ccc(-c2ccc3c(c2)[C@]2(CCC[C@@H](OCc4ccccc4)[C@@H]2NC(=O)CCc2ccccc2)C(=O)N3Cc2ccccc2)cc1	-1	-115	-21	-1	/	/	/
Cc1cccc(Nc2nc(NCc3ccco3)nc(N)c2[N+](=O)[O-])c1	5	5	-3	5	-1	/	/
COc1ccc(/C=C\C(=O)NCc2ccc3c(c2)cc(C)n3C)cc1OC	-1	-10	-5	30*	7	1	5
CC(C)(C(=O)N1CCC1(C)C(=O)NC1Cc2ccccc2C1)c1ccccc1 (configuration not stated)	-3	-6	-2	0	-1	/	/
CC(Oc1ccc2c(c1)c1ccnc3c4ccccc4c(=O)n2c13)C(=O)NCCN1CCOCC1 (configuration not stated)	-1	i	-243	36*	/	4	8
O=c1ccc2c(-c3ccccc3)c3ccc(O)cc3oc-2c1	-7	-49	-20	68*	-31	53*	38*
CCOC(=O)C(CNc1ccc(O)cc1)NC(=O)c1ccccc1 (configuration not stated)	1	-7	-1	66*	/	8	10
CN(Cc1ccccc1)C(=O)c1[nH]cnc1C(=O)NCCCCCNC(=O)OC(C)(C)C	1	10	2	0	6	/	/
SMILES	DDE Tn7 FP inh	ADAM10 inh	ADAM17 inh	DDE Tn6 FP inh	MT1-MMP act inh	DDE Tn6 FP ctr	DDE Tn6 confirm
CCNc1ccccc1CP(=O)(c1ccccc1)c1ccccc1O (configuration not stated)	10	13	2	21*	/	4	-9
COc1ccc(-c2nnc3c4ccccc4c(C)nn23)cc1S(=O)(=O)N1CCN(CCO)CC1	-3	-25	-8	23*	-7	3	0
CC(C)C[C@H](NC(=O)c1nc[nH]c1C(=O)N1CCC(C)CC1)C(=O)OCc1ccccc1	5	-3	-2	0	3	/	/
COc1ccc(C2c3[nH]c4ccccc4c3C[C@H]3C(=O)N(C4CCN(Cc5ccccc5)CC4)CC(=O)N23)c(OC)c1 (some centres not stated)	-4	16	5	-4	-2	/	/
C/C(=N\Nc1ccc([N+](=O)[O-])cc1)c1ccc(C#N)cc1	-4	5	0	-1	9	/	/
O=C(c1ccc(Cl)cc1Cl)c1ncc(C(F)(F)F)cc1Cl	-2	-2	-5	-1	4	/	/
C[C@@]12C(=O)N(c3ccc(Br)cc3)C(=O)N1[C@@H]1c3ccccc3OC[C@@H]1[C@H]2c1ccccc1	2	18	1	0	-5	/	/
Cc1cc2cc(CNS(=O)(=O)c3ccccc3)ccc2n1C	8	1	1	60*	32	2	5
CCc1c(-c2ccc(Cl)cc2)ncn1CCc1ccccc1OC	4	14	3	-11	/	/	/
COc1ccc(C(=O)NCc2ccc3c(c2)cc(C)n3C)cc1OC	4	-6	-3	37*	41	1	1
C(=C\c1ccccc1)/CSc1nnc(COc2ccccc2)n1Cc1ccco1	-11	19	6	-3	/	/	/
CN(Cc1cn(Cc2cccc(Cl)c2)nn1)C1CN(Cc2cn(Cc3cccc(Cl)c3)nn2)S(=O)(=O)C1 (configuration not stated)	2	2	-3	16*	2	-8	-8
O=C(CC(c1ccccc1)c1ccccc1)NCc1cccnc1	-1	-5	-5	0	-2	/	/
COC(=O)[C@]12C[C@H](CC(=O)N3CCSCC3)C(=O)N(Cc3ccc(Cl)cc3Cl)C1=C[C@H](COCc1ccccc1)O[C@@H]2C	1	10	8	-1	/	/	/
Cc1cccc(C(=O)NNC(=O)CN2C(=O)c3ccccc3C2=O)c1	-5	-2	-2	17*	3	-2	-6
Cn1c(SCC(=O)Nc2ccc(S(=O)(=O)Nc3nccs3)cc2)nc2sc3c(c2c1=O)CCCC3	-8	11	2	0	/	/	/
CN(CCc1ccccc1)C1CCCN(C(=O)Cn2cccn2)C1 (configuration not stated)	7	-7	-2	17*	-4	-6	-10
